The nature of series [1]: Ratio of drug level in brain to plasma Sprague-Dawley rat at 10 mg/kg, po after 2 hrs.
The target in series [2] is T1, Muscarinic acetylcholine receptor M1 (Homo sapiens) (UniProt P11229).
T1 sequence (whole entry): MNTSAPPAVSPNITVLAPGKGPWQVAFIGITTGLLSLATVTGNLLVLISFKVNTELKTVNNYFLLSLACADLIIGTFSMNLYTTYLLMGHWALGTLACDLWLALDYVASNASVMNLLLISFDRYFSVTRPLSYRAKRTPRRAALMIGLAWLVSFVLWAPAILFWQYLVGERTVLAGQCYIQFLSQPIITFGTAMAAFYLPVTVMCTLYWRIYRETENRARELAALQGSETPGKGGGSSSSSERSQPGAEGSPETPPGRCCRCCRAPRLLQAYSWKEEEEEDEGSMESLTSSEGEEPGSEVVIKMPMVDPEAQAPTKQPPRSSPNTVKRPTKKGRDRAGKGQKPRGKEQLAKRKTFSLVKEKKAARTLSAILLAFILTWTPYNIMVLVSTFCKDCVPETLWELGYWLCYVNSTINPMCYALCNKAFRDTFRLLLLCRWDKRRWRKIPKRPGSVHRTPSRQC
In words: Allosteric modulation of human muscarinic M1 receptor expressed in CHO cells assessed as effect on acetylcholine-induced calcium mobilization by FLIPR assay. The series is classed as functional, cell-based. Summed up: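 Human M1-expressing CHO cells; test compound added with an EC20 concentration of acetylcholine; calcium mobilization read on FLIPR384. Inflection point (IP) derived; percent max is the maximum potentiated EC20 response. Values are the mean of at least two experiments; interassay variability ±30% for IP unless otherwise noted.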
Background: Calcium flux is commonly read through the fluorescence of an indicator in the cells.

Series [3] in a line: Plasma concentration in Sprague-Dawley rat at 10 mg/kg, po after 2 hrs.
The nature of series [4]: Drug level Sprague-Dawley rat cerebrospinal fluid at 10 mg/kg, po after 2 hrs.
Series [5] can be described thus: Drug level Sprague-Dawley rat brain at 10 mg/kg, po after 2 hrs.
Series [6] concerns the target T1, Muscarinic acetylcholine receptor M1 (Homo sapiens). In words: Allosteric modulation of human muscarinic M1 receptor expressed in CHO cells assessed as effect on acetylcholine-induced calcium mobilization by FLIPR assay relative to 1-Biphenyl-4-ylmethyl-4-oxo-1,4-dihydro-quinoline-3-carboxylic acid. The series is classed as functional, cell-based.
The target is the same in series [7]. In words: Potentiation of human muscarinic M1 receptor expressed in CHO cells assessed as effect on acetylcholine-induced calcium mobilization by FLIPR assay at 30 uM.

As a reminder, the Kp is tissue or fluid exposure divided by exposure in the circulation. As to `O=C(O)c1cn(Cc2ccc(-c3cccnc3)cn2)c2c(F)cccc2c1=O`, in series [1], the Kp at 2 h turned out to be 0.05. The IP in series [2] was determined as 370 nM. In addition, the values for the concentration at 2 h in series [3], in series [4] and in series [5] were 2790 nM, 25 nM and 154 nM, respectively.

Turning to `O=C(O)c1cn(Cc2ccc(-c3ccc(F)cc3)cn2)c2c(F)cccc2c1=O`, the IP in series [2] is 67 nM.

In the case of `CS(=O)(=O)c1ccccc1-c1ccc(Cn2cc(C(=O)O)c(=O)c3cccc(F)c32)nc1`, the IP in series [2] worked out at 97 nM.

Broadly, the Emax is the size of the effect at its maximum, as opposed to the concentration needed. Take `O=C(O)c1cn(Cc2ncc(-c3ccccc3)cn2)c2c(F)cccc2c1=O`: the IP in series [2] is 2320 nM. In addition, the Emax in series [6] is 90%.

In the case of `O=C(O)c1cn(Cc2ccc(-c3ccc(F)cc3)nn2)c2c(F)cccc2c1=O`, the IP in series [2] was 466 nM.

In the case of `O=C(O)c1cn(Cc2ccc(-c3ccc(F)nc3)nc2)c2c(F)cccc2c1=O`, the IP in series [2] is 202 nM.

On to `Nc1cccc(-c2ccc(Cn3cc(C(=O)O)c(=O)c4cccc(F)c43)nc2)c1`, for which the fold change (FC) in series [7] is 45. In addition, in series [2], the IP worked out at 21 nM.

Turning to `CN(C)c1cccc(-c2ccc(Cn3cc(C(=O)O)c(=O)c4cccc(F)c43)cn2)c1`, the IP in series [2] came to 130 nM.

Take `CS(=O)(=O)c1cccc(-c2ccc(Cn3cc(C(=O)O)c(=O)c4cccc(F)c43)nn2)c1`: in series [2], the IP was 1540 nM.

For the compound `O=C(O)c1cn(Cc2ccc(-c3cncc(F)c3)cn2)c2c(F)cccc2c1=O`, the IP in series [2] is 680 nM.

For the compound `Cn1cc(-c2ccc(Cn3cc(C(=O)O)c(=O)c4cccc(F)c43)nc2)cn1`, the partition ratio (Kp) at 2 h in series [1] worked out at 0.03. Besides, in series [7], the fold change (FC) was 37. For the same compound, in series [2], the IP worked out at 160 nM. In addition, the figures for the concentration at 2 h in series [3], in series [4] and in series [5] were 33300 nM, 40 nM and 430 nM, respectively.

With `O=C(O)c1cn(Cc2ccc(-c3ccc(Cl)nc3)nc2)c2c(F)cccc2c1=O`, the IP in series [2] is 169 nM.

In the case of `O=C(O)c1cn(Cc2ccc(-c3ccccc3)cn2)c2c(F)cccc2c1=O`, the fold change (FC) in series [7] was 37. For the same compound, in series [2], the IP was determined as 153 nM. In addition, the Emax in series [6] amounted to 80%.

For `O=C(O)c1cn(Cc2ccc(-c3ccccc3)nc2)c2c(F)cccc2c1=O`, the IP in series [2] turned out to be 604 nM. Besides, the Emax in series [6] was determined as 97%.

`CS(=O)(=O)c1cccc(-c2ccc(Cn3cc(C(=O)O)c(=O)c4cccc(F)c43)nc2)c1`: in series [2], the IP came to 97 nM.

Consider `CS(=O)(=O)c1ccc(-c2ccc(Cn3cc(C(=O)O)c(=O)c4cccc(F)c43)nc2)cc1`, for which the fold change (FC) in series [7] turned out to be 33. For the same compound, in series [2], the IP was 260 nM.

In the case of `O=C(O)c1cn(Cc2ccc(-c3ccccc3)nn2)c2c(F)cccc2c1=O`, in series [2], the IP amounted to 390 nM. The Emax in series [6] amounted to 97%.

For `Nc1ccc(-c2ccc(Cn3cc(C(=O)O)c(=O)c4cccc(F)c43)nc2)cn1`, the IP in series [2] was determined as 200 nM.

Turning to `O=C(O)c1cn(Cc2ccc(-c3ccc4[nH]ccc4c3)nn2)c2c(F)cccc2c1=O`, in series [2], the IP was 8660 nM.

With `CS(=O)(=O)c1cccc(-c2ccc(Cn3cc(C(=O)O)c(=O)c4cccc(F)c43)cn2)c1`, in series [1], the Kp at 2 h amounted to 0.4. The IP in series [2] was found to be 28 nM. Further, the values for the concentration at 2 h in series [3] and in series [5] were 382 nM and 154 nM, respectively.

`Cn1cc(-c2ccc(Cn3cc(C(=O)O)c(=O)c4c(F)ccc(F)c43)nc2)cn1`: the IP in series [2] was 114 nM.

For `CN(C)c1ccc(-c2ccc(Cn3cc(C(=O)O)c(=O)c4cccc(F)c43)nc2)cn1`, the IP in series [2] stood at 82 nM.

In the case of `O=C(O)c1cn(Cc2ccc(-c3ccc4[nH]ccc4c3)nc2)c2c(F)cccc2c1=O`, the IP in series [2] is 65 nM.

Turning to `CC(=O)Nc1ccc(-c2ccc(Cn3cc(C(=O)O)c(=O)c4cccc(F)c43)nc2)cc1`, in series [2], the IP was 78 nM.

For `CN(C)c1cccc(-c2ccc(Cn3cc(C(=O)O)c(=O)c4cccc(F)c43)nc2)c1`, the IP in series [2] was 110 nM.

As to `Nc1cccc(-c2ccc(Cn3cc(C(=O)O)c(=O)c4cccc(F)c43)cn2)c1`, the IP in series [2] came out at 21 nM.

Turning to `O=C(O)c1cn(Cc2ccc(-c3ccc4[nH]ccc4c3)cn2)c2c(F)cccc2c1=O`, the IP in series [2] is 57 nM.

For the compound `O=C(O)c1cn(Cc2cnc(-c3ccccc3)nc2)c2c(F)cccc2c1=O`, in series [2], the IP came out at 4000 nM. Besides, the Emax in series [6] stood at 88%.

As for `O=C(O)c1cn(Cc2ccc(-c3ccnc(Cl)c3)cn2)c2c(F)cccc2c1=O`, in series [2], the IP is 169 nM.

As to `O=C(O)c1cn(Cc2ccc(-c3ccc(F)cc3)nc2)c2c(F)cccc2c1=O`, the IP in series [2] came out at 190 nM.

Consider `O=C(O)c1cn(Cc2cnc(-c3ccccc3)cn2)c2c(F)cccc2c1=O`, for which the IP in series [2] was 1300 nM. Also, in series [6], the Emax turned out to be 85%.

`O=C(O)c1cn(Cc2ccc(-c3cccs3)cn2)c2c(F)cccc2c1=O`: the IP in series [2] amounted to 150 nM.

As for `O=C(O)c1cn(Cc2ccc(-c3ccc(F)nc3)cn2)c2c(F)cccc2c1=O`, the Kp at 2 h in series [1] worked out at 0.05. Also, the fold change (FC) in series [7] was determined as 81. The IP in series [2] is 100 nM. Besides, the concentration at 2 h is 12800 nM in series [3], 97 nM in series [4] and 311 nM in series [5].

Consider `COc1ccc(Cn2cc(C(=O)O)c(=O)c3ccccc32)cc1`, for which, in series [2], the IP was determined as 660 nM.

Consider `COc1cccc(-c2ccc(Cn3cc(C(=O)O)c(=O)c4cccc(F)c43)nc2)c1`, for which, in series [2], the IP was found to be 89 nM.

As for `O=C(O)c1cn(Cc2ccc(-c3cccnc3)nn2)c2c(F)cccc2c1=O`, the IP in series [2] came to 778 nM.

Source of the values: ChEMBL document CHEMBL1153183, “Pyridine containing M(1) positive allosteric modulators with reduced plasma protein binding” (Bioorg Med Chem Lett, 2010).
